High-throughput results deposited in PubChem by Broad Institute.
Glyco luc inh – N-linked glycosylation inhibition; D54 ERlucT glycosylation luciferase reporter, 24 h; percent of 100 nM tunicamycin response; reporter increase, % at 12.5 µM; 360,000 tested, 0.23% active; AID 588692;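 active means mean luciferase reporter signal, scaled so untreated is 0 and the glycosylation-blocking control 100, at or above a set limit in every replicate; inconclusive means mean reaches the limit but not every replicate does; inactive means mean below the limit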;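 further: luciferase carries N-glycosylation sites so blocking glycosylation raises the light; 0% = median of neutral control wells and 100% = median of 100 nM tunicamycin wells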
HSF-1 act – increases HSF-1 driven luciferase reporter signal; NIH3T3-HGL HSF-1 luciferase reporter, MG132, 8 h; 100% = twice DMSO control signal; activation, % at 9 µM; 300,000 tested, 1.7% active; AID 504408;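 active means mean replicate activation of at least 50% with a set share of replicates each reaching 50%; inconclusive means only one of those two conditions met; inactive means mean below 50% and too few replicates reaching it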;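 further: 0% = median of the neutral control wells and 100% = twice that signal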
PvdQ inh – blocks Pseudomonas aeruginosa PvdQ acylase activity. AID 488965. purified PvdQ acylase, fluorescence plate reader. 340,000 tested, 0.063% active. inhibition, % at 10 µM; in the data active means inhibition above about 30%, passing the limit was not always enough; inconclusive means no clear call, values can overlap the other calls;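 further: 0% = vehicle neutral wells and 100% = reference inhibitor wells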
PfHsp90 yeast 2 – reduces growth (ATP signal) of yeast expressing P. falciparum Hsp90. S. cerevisiae expressing PfHsp90, BacTiter-Glo ATP, 48 h; yeast lacking PDR1 and PDR3 efflux regulators. inhibition, % at 9.4 µM. 310,000 tested, 0.32% active. AID 504621;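 active means every replicate shows inhibition above about 80%, whatever the replicate mean, limit read from the data; inconclusive means mean inhibition reaches the set limit but some replicate falls short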;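 further: 0% = DMSO neutral controls and 100% = 20 µM radicicol positive controls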
CaV13 ICDI inh – Primary screen for inhibitors of IQ motif and Ca2+-dependent inactivation inhibitor domain binding in CACNA1D, Förster resonance energy transfer in living cells, …; HEK cells, CFP/YFP FRET ICDI-IQ, plate reader, 10 min; percent FRET-ratio fall versus neutral wells; inhibition, % at 12.3 µM; 340,000 tested, 0.098% active;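 active means mean replicate inhibition of at least 30% and at least 1% of replicates passing that level; inconclusive means only one of the two criteria is met; inactive means neither criterion is met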;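 further: 0% = median of the neutral control wells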
T cruzi inh – T. cruzi replication inhibition; inhibition, % (concentration not given with the values); T. cruzi beta-gal in NIH3T3, luminescence, 90 h; 300,000 tested, 1.4% active;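 active means mean inhibition across valid replicates above about 55%, limit read from the data; inconclusive means mean below that limit but half or more replicates reach it; inactive means mean below it, under half of replicates reach it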;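 further: signal also drops with host cell toxicity which is not excluded here; 0% = plate median of DMSO wells and 100% = zero luminescence signal; higher percent means less beta-gal luminescence so fewer parasites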
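System – NIH/3T3 host cells with β-galactosidase reporter T. cruzi · Doses – single 50 nL compound addition per well in DMSO · Reagent – 5000 T. cruzi trypomastigotes/well · Medium – Low-serum DMEM with 2% FBS · Timing – ≥90 h infection period, 3 h prior cell attachment · Evaluation – parasite load inhibition, % · Technique – GalScreen luminescence, 60 min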
Numbers without * were called inactive. This is a sample that favours compounds with a hit; in the whole collection about 3% have one here.

Screening COC(=O)[C@]12CCCCC=C1N(Cc1ccccc1)C(=O)[C@H](CC(=O)NCCCCc1ccccc1)C2 returned CaV13 ICDI inh -8.
COC(=O)[C@H]1C[C@H](OC(=O)Nc2cccs2)[C@@]2(O)CN(S(=O)(=O)c3ccc(C)cc3)CC2[C@H]1C(=O)OC (some centres undefined) was read as Glyco luc inh 0 and CaV13 ICDI inh -5.
CN1OC[C@@H]2CN3C(=NCCc4ccccc4)Sc4ccccc4[C@@H]3C[C@@H]21 was read as CaV13 ICDI inh -4.
`COC(=O)c1c(C)[nH]c(O)c1C=Nc1ccc(C(C)C)cc1` gave Glyco luc inh -2, HSF-1 act 24, PvdQ inh -1, PfHsp90 yeast 2 1 and T cruzi inh 58*.
`CCCCOC(=O)CCc1c(C)n[nH]c1C` gave Glyco luc inh 1, HSF-1 act 63*, PvdQ inh -14, PfHsp90 yeast 2 7, CaV13 ICDI inh -5 and T cruzi inh -15.
For COc1ccc(S(=O)(=O)N2CCC(C)CC2)cc1N(C)S(=O)(=O)c1ccccc1 the results were Glyco luc inh -5, HSF-1 act 23, PvdQ inh -4, PfHsp90 yeast 2 -23, CaV13 ICDI inh -7 and T cruzi inh 14.
`CC(Cc1ccco1)NC(=O)c1ccc(C(F)(F)F)cc1` (centres undefined) gave Glyco luc inh -6, HSF-1 act 66*, PvdQ inh -5, PfHsp90 yeast 2 -42, CaV13 ICDI inh -4 and T cruzi inh -11.
For Nc1c(-c2ccc(Cl)cc2)nnn1-c1ccccc1 the results were Glyco luc inh 1, HSF-1 act 58*, PvdQ inh -8, PfHsp90 yeast 2 0, CaV13 ICDI inh -6 and T cruzi inh -2.
COc1ccc([C@H]2CN(c3ccc(OC)cc3)C(=O)[C@@H]2CC(=O)Nc2ccc(Br)cc2)cc1 was read as Glyco luc inh -1 and CaV13 ICDI inh -8.
Screening CCCCCCC12Cc3cc(OC)c(OC)cc3C(O1)c1c(cc(C)oc1=O)O2 (centres undefined) returned CaV13 ICDI inh -5.
Screening CCCCc1ccc(NC(=S)NCc2cccc(OC)c2)cc1 returned Glyco luc inh -1, HSF-1 act 1, PvdQ inh 10, PfHsp90 yeast 2 -22, CaV13 ICDI inh -3 and T cruzi inh 56*.
Screening COc1ccc(OC)c(CN(CC(C)C)S(=O)(=O)c2ccccc2Br)c1 returned CaV13 ICDI inh -4.
For CC(=O)N1CCN(C(=O)OC2CC3CC2[C@H]2CCCCN2C3=O)CC1 (some centres undefined) the results were CaV13 ICDI inh -2.
Screening O=C(O)COn1c(-c2ccccc2)nc2ccc([N+](=O)[O-])cc21 returned Glyco luc inh -2, HSF-1 act 82*, PvdQ inh 8, PfHsp90 yeast 2 -15, CaV13 ICDI inh -5 and T cruzi inh 8.
Screening COCc1[nH]nc2c1C(c1cccc(C(F)(F)F)c1)NC2=O (centres undefined) returned CaV13 ICDI inh -4.
CCc1ccc(NC(=S)NC2CC3CCCC(C2)N3Cc2cccs2)cc1 (centres undefined) was read as Glyco luc inh -6, HSF-1 act -14, PvdQ inh -1, PfHsp90 yeast 2 -57, CaV13 ICDI inh -7 and T cruzi inh 56*.
For O=C(COC(=O)/C=C/c1cccc([N+](=O)[O-])c1)NCCCN1CCCC1=O the results were Glyco luc inh -1, HSF-1 act 25, PvdQ inh -13, PfHsp90 yeast 2 8, CaV13 ICDI inh -2 and T cruzi inh -7.
Screening CCCCNC(=O)C[C@H]1C[C@@]2(C(=O)OC)C(=C[C@H](C(C)(C)C)O[C@@H]2C)N(CCC2=CCCCC2)C1=O returned CaV13 ICDI inh -8.
`O=C(N/N=C/c1ccc(Br)s1)c1c[nH]c2ccccc12` gave Glyco luc inh 4, HSF-1 act 56*, PvdQ inh 16, PfHsp90 yeast 2 32, CaV13 ICDI inh -9 and T cruzi inh 11.
CCc1ccccc1NC(=O)c1cccc(Oc2ccc([N+](=O)[O-])cc2Cl)c1 was read as Glyco luc inh -8, HSF-1 act 15, PvdQ inh 4, PfHsp90 yeast 2 92*, CaV13 ICDI inh -2 and T cruzi inh 37.
For O=[N+]([O-])c1cc(-n2cnnn2)ccc1N1CCC(Cc2ccccc2)CC1 the results were Glyco luc inh -5, HSF-1 act 1, PvdQ inh 11, PfHsp90 yeast 2 104*, CaV13 ICDI inh -4 and T cruzi inh 33.
For COc1ccc(OCCCC(=O)Nc2nc(-c3ccccn3)cs2)cc1 the results were Glyco luc inh -1, HSF-1 act -2, PvdQ inh -11, PfHsp90 yeast 2 0, CaV13 ICDI inh -1 and T cruzi inh 62*.
For C=CCNC(=O)/C(C#N)=C\c1cc(Cl)c(O)c(OCC)c1 the results were Glyco luc inh -1, HSF-1 act 6, PvdQ inh -4, PfHsp90 yeast 2 -32, CaV13 ICDI inh -5 and T cruzi inh -4.
CC(C)C[C@H]1CN(CCCC[C@H]2CNC(=O)C(=O)N2CCc2ccc(O)cc2)C(=O)C(=O)N1CCc1ccccc1 was read as CaV13 ICDI inh -4.
Screening Cc1c(Cl)cccc1Nc1nc(N)nc(CN2CCc3ccccc3C2)n1 returned Glyco luc inh 44*, HSF-1 act -4, PvdQ inh -8, PfHsp90 yeast 2 -11, CaV13 ICDI inh -5 and T cruzi inh 2.
For COc1ccccc1-c1cc(C(F)(F)F)nc(S(=O)(=O)CCCC(=O)O)n1 the results were Glyco luc inh -2, HSF-1 act 40, PvdQ inh -2, CaV13 ICDI inh -4 and T cruzi inh -17.
`CCn1c(SCc2nc3ccccc3s2)nnc1-c1ccccc1` gave Glyco luc inh -1, HSF-1 act 21, PvdQ inh -1, PfHsp90 yeast 2 3, CaV13 ICDI inh -5 and T cruzi inh 6.
Screening O=C(N/N=C/c1cc(Cl)cc([N+](=O)[O-])c1O)c1ccc2c(c1)OCO2 returned Glyco luc inh 0, HSF-1 act -14, PvdQ inh -3, PfHsp90 yeast 2 -29, CaV13 ICDI inh -2 and T cruzi inh 57*.
Screening O=C1NC(C2CC3C=CC2C3)Nc2ccccc21 (centres undefined) returned Glyco luc inh -2 and CaV13 ICDI inh -6.
Screening O=C(/C=C/c1ccccc1)CCN1CCCCC1 returned Glyco luc inh 9, PvdQ inh -20, PfHsp90 yeast 2 117* and CaV13 ICDI inh -7.
For Cc1nn2c(N3CCN(C)CC3)cc(C(C)(C)C)nc2c1-c1ccccc1 the results were Glyco luc inh -3, HSF-1 act 8, PvdQ inh -12, PfHsp90 yeast 2 4, CaV13 ICDI inh -4 and T cruzi inh 67*.
